# What was measured:
# Adenosine receptor A2a [1] = target: T1, Adenosine receptor A2a (Homo sapiens, UniProt P29274); experiment: Displacement of [3H]MSX-2 from recombinant human A2A adenosine receptor expressed in CHO cell membranes at 1 uM measured after 30 mins in presence of adenosine deaminase by liquid scintillation counting method relative to control
# In short: (§1)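 Single-point competition binding at human AR subtype membranes, each against its own tritiated radioligand. The test compound is given at 1 μM, and the result is reported as percent inhibition of radioligand binding. The radioligand-specific footnotes give n = 3.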
# Adenosine receptor A3 = target: T2, Adenosine receptor A3 (Mus musculus, UniProt Q61618); experiment: Displacement of [3H]NECA from recombinant mouse A3 adenosine receptor expressed in CHO cell membranes measured after 180 mins in presence of adenosine deaminase by liquid scintillation counting method
# T2 sequence (Q61618 whole entry): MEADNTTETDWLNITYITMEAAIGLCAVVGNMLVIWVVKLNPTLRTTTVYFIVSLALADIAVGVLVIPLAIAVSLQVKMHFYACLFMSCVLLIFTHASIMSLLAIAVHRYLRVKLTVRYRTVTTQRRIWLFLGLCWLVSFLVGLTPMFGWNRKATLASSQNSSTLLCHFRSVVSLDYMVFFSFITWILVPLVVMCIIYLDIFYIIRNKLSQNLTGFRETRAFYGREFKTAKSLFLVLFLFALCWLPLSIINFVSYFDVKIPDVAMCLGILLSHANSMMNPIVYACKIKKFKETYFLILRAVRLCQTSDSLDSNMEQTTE
# Adenosine receptor A2b = target: T3, Adenosine receptor A2b (Homo sapiens, UniProt P29275); experiment: Displacement of [3H]PSB-603 from recombinant human A2B adenosine receptor expressed in CHO cell membranes measured after 75 mins in presence of adenosine deaminase by liquid scintillation counting method
# T3 sequence (P29275 whole entry): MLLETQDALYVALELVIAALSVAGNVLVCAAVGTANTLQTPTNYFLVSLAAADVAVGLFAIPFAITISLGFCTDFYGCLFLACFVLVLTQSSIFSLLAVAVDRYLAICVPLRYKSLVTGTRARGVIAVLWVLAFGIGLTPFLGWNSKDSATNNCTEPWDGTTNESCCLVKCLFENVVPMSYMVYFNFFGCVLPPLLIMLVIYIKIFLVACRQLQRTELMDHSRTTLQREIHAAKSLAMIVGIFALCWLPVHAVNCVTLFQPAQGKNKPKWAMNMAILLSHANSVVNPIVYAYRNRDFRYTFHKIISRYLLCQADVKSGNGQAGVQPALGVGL
# In short: (§2)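 Competition binding on membranes of cells recombinantly expressing the human receptor (CHO or HEK cells), with tritiated radioligand per subtype: [3H]PSB-603 for A2B, [3H]MSX-2 for A2A, [3H]CCPA for A1, [3H]PSB-11 for A3. Ki ± SEM from n = 3, some from extrapolated curves. Weak binders are reported as % inhibition of radioligand binding at 1 μM.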
# [2] = target: T4, Adenosine receptor A3 (Homo sapiens) (UniProt P0DMS8); experiment: Displacement of [3H]PSB-11 from recombinant human A3 adenosine receptor expressed in CHO cell membranes at 1 uM measured after 45 mins in presence of adenosine deaminase by liquid scintillation counting method relative to control; in short: as §1
# T4 sequence (whole entry): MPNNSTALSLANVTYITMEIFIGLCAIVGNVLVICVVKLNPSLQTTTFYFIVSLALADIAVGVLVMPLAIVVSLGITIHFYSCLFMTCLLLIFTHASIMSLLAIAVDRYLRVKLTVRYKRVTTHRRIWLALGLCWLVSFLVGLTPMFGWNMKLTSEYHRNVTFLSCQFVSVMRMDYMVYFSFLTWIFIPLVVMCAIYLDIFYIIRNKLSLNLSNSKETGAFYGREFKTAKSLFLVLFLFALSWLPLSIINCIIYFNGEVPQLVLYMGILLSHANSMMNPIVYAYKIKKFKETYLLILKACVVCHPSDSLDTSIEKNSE
# [3] = target: T5, Adenosine receptor A1 (Homo sapiens) (UniProt P30542); experiment: Displacement of [3H]CCPA from recombinant human A1 adenosine receptor expressed in CHO cell membranes at 1 uM measured after 90 mins in presence of adenosine deaminase by liquid scintillation counting method relative to control; in short: as §1
# T5 sequence (whole entry): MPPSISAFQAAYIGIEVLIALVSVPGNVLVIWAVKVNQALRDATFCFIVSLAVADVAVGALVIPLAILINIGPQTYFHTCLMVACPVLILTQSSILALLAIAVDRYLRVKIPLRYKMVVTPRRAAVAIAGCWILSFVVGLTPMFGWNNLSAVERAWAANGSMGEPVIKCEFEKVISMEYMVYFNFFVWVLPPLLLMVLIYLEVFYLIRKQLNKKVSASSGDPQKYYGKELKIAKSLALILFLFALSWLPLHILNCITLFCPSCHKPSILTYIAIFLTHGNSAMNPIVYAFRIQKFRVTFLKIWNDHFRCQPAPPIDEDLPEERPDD
# Homo sapiens [4] = species: Homo sapiens; experiment: Selectivity index, ratio of Ki for displacement of [3H]PSB-11 from recombinant human A3 adenosine receptor expressed in CHO cell membranes to Ki for displacement of [3H]PSB-603 from recombinant human A2B adenosine receptor expressed in CHO cell membranes
# [5] = target: T6, Adenosine receptor A2b (Homo sapiens) (UniProt P29275); experiment: Competitive antagonist activity at recombinant human A2B adenosine receptor expressed in CHO cells assessed as reduction in NECA-induced […] cAMP accumulation preincubated for 10 mins followed by NECA stimulation for 15 mins […] and measured after 15 mins; format: functional, cell-based
# T6 sequence (whole entry): T3 sequence (P29275 whole entry)
# Homo sapiens [6] = species: Homo sapiens; experiment: Selectivity index, ratio of Ki for displacement of [3H]CCPA from recombinant human A1 adenosine receptor expressed in CHO cell membranes to Ki for displacement of [3H]PSB-603 from recombinant human A2B adenosine receptor expressed in CHO cell membranes
# Adenosine receptor A1 [7] = target: T7, Adenosine receptor A1 (Mus musculus, UniProt Q60612); experiment: Displacement of [3H]CCPA from recombinant mouse A1 adenosine receptor expressed in CHO cell membranes measured after 90 mins in presence of adenosine deaminase by liquid scintillation counting method
# T7 sequence (Q60612 whole entry): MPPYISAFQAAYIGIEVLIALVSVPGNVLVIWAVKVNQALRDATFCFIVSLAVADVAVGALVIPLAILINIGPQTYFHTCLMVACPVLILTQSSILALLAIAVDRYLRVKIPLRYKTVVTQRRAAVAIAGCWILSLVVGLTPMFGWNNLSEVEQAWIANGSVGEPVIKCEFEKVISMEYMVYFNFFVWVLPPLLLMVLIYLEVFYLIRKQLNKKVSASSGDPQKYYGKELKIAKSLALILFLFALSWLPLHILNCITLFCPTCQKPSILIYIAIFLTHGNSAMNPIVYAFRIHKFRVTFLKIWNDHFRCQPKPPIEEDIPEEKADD
# Adenosine receptor A1 [8] = target: T8, Adenosine receptor A1 (Homo sapiens, UniProt P30542); experiment: Displacement of [3H]CCPA from recombinant human A1 adenosine receptor expressed in CHO cell membranes measured after 90 mins in presence of adenosine deaminase by liquid scintillation counting method; in short: as §2
# T8 sequence (P30542 whole entry): T5 sequence (whole entry)
# Adenosine receptor A2a [9] = target: T1, Adenosine receptor A2a; experiment: Displacement of [3H]MSX-2 from recombinant human A2A adenosine receptor expressed in CHO cell membranes measured after 30 mins in presence of adenosine deaminase by liquid scintillation counting method; in short: as §2
# T1 sequence (P29274 whole entry): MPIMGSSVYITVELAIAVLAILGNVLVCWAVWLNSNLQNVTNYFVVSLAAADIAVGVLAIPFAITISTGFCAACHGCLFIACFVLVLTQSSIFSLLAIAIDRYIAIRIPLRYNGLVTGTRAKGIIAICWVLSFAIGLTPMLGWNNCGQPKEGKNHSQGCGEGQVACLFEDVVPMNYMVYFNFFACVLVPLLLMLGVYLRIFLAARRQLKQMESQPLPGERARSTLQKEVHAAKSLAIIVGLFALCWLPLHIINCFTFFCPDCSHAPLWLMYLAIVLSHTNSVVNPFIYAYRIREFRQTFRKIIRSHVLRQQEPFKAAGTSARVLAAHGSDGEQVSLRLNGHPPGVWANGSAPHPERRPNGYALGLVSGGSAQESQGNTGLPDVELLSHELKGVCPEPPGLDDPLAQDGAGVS
inhibition (Adenosine receptor A2a [1]) [%],Ki (Adenosine receptor A3) [nM],Ki (Adenosine receptor A2b) [nM],inhibition [2] [%],inhibition [3] [%],Kb [5] [nM],Ki (Adenosine receptor A1 [7]) [nM],Ki (Adenosine receptor A1 [8]) [nM],Ki (Adenosine receptor A2a [9]) [nM],SMILES,Ratio Ki (Homo sapiens [4]),Ratio Ki (Homo sapiens [6])
33,> 1000,1.91,39,22,1.61,1520,> 1000,> 1000,CCCn1c(=O)c2[nH]c(-c3ccc(S(=O)(=O)N4CCN(c5ccc(Cl)cc5)CC4)cc3)nc2n(C)c1=O,> 520,> 520
38,> 1000,0.632,44,34,0.167,> 300,> 1000,> 1000,CCCn1c(=O)[nH]c2nc(-c3ccc(S(=O)(=O)N4CCN(c5cccc(F)c5)CC4)cc3)[nH]c2c1=O,> 1580,> 1580
33,> 1000,0.0835,29,13,0.0598,> 1000,> 1000,> 1000,CCCn1c(=O)[nH]c2nc(-c3ccc(S(=O)(=O)N4CCN(c5ccc(Br)cc5)CC4)cc3)[nH]c2c1=O,> 12000,> 12000

# From ChEMBL document CHEMBL4346653, “A2B Adenosine Receptor Antagonists with Picomolar Potency” (J Med Chem, 2019)
